# Where no end group is shown, it is not given here. [ ]: non-standard residue; d: D form.
# Molecular target: T1, sPLA2-IIA-integrin αvβ3 interaction (Homo sapiens, UniProt P14555)
# T1 sequence (P14555 21-144): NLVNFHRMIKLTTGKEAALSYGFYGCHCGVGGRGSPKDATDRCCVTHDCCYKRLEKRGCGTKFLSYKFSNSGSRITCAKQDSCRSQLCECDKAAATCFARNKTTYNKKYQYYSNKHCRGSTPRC
# Assay: cell adhesion inhibition assay: αvβ3-K562 cells on immobilized sPLA2-IIA
# Format: cell-based
# Details: for inhibition of the sPLA2-IIA-integrin interaction (in words): αvβ3-K562 cell adhesion to immobilized sPLA2-IIA; for Max. Inhibition / IC50: αvβ3-K562 cells, immobilized sPLA2-IIA, means ± S.E. (n=3); for Max. Inhibition: adhesion without inhibitors as 100%, adhesion to BSA only as 0%; for IC50: compounds 10 to 500 μM, 30 min, cells 1 h at 37 °C
# Method in brief: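 Wells coated with sPLA2-IIA and blocked with BSA, then preincubated 30 min with test compound (10 to 500 μM). K562 erythroleukemia cells transfected to overexpress integrin αvβ3 were added for 1 h at 37 °C. Bound cells were quantified by phosphatase assay. IC50 and maximum inhibition came from dose-response data, with no-inhibitor adhesion as 100% and BSA-only as 0%. n=3.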
Compound,inhibition of the sPLA2-IIA-integrin interaction (in words),Max. Inhibition,IC50 [µM]
"Cc1nc(NC(=O)c2ccccc2)sc1-c1cc(C(=O)O)[nH]n1 [Cmpd8-1, R-OH]",not inhibitory,"N/A (N/A, “not active’ (<30% inhibition))",
"Cc1nc(NC(=O)c2ccccc2)sc1-c1cc(C(=O)N[C@@H](C)C(=O)O)[nH]n1 [Cmpd8-2, R-Ala]",,"N/A (N/A, “not active’ (<30% inhibition))",
"Cc1nc(NC(=O)c2ccccc2)sc1-c1cc(C(=O)NCC(=O)O)[nH]n1 [Cmpd21-1, R-Gly]",active,,
Ala-Trp-Asp*-Ile [Cmpd8-5],not inhibitory,"N/A (N/A, “not active’ (<30% inhibition))",
Gly-Arg*-Gly-Asp*-Asp*-Asp* [Cmpd21-6],not inhibitory,"N/A (N/A, “not active’ (<30% inhibition))",
R-Ala-Trp-Asp*-Ile (AW[dD]I-NH2; not fully specified (N-terminus)) [Cmpd8],,,20 ± 1.3
R-Gly-Arg*-Gly-Asp* (G[dR]G[dD]-NH2; not fully specified (N-terminus)) [Cmpd21-4],,,155 ± 3.8
R-Gly-Arg*-Gly-Asp*-Asp*-Asp* (G[dR]G[dD][dD][dD]-NH2; not fully specified (N-terminus)) [Cmpd21],,,71 ± 18

# Reference: publication PMC4570851 (Bioorganic & medicinal chemistry letters, 2012)
